# Source: PubChem BioAssay (several laboratories)
# UBC13 inh: blocks human UBC13 polyubiquitin chain formation. P61088. TR-FRET. inhibition, % at 20 µM. actives 0.47% (n = 330,000); in the data active = inhibition above about 45%, passing the limit was not always enough; inconclusive = no clear call, values can overlap the other calls
# Neddylation inh: blocks human cullin neddylation | TR-FRET cullin neddylation, biochemical | calls only at 25 µM | actives 0.58% (n = 360,000) | AID 651699; in the data active = inhibition above about 36%
# FID counter: counter-screen for HCV NS3 helicase inhibitors: DNA intercalator displacement | AID 1845 | DNA fluorescent intercalator displacement, fluorescence | actives 0.17% (n = 290,000) | inhibition, % at 7.9 µM; in the data active = inhibition above about 37%;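 also: higher means more ethidium bromide displaced from hairpin DNA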
# RAD54 branch: inhibitors of human RAD54 branch migration; AID 602329; actives 0.14% (n = 360,000); inhibition, % at 10.4 µM; RAD54 Holliday junction branch migration, FAM/BHQ fluorescence;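 active = mean normalized replicate activity at least 40 and at least half of replicates scoring 40 or more; inconclusive = only one of the two criteria met; inactive = mean below 40 and under half of replicates reaching 40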;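 also: inhibitors cause a drop in the FAM fluorescence signal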
# Target sequence (Q92698 whole entry, looked up): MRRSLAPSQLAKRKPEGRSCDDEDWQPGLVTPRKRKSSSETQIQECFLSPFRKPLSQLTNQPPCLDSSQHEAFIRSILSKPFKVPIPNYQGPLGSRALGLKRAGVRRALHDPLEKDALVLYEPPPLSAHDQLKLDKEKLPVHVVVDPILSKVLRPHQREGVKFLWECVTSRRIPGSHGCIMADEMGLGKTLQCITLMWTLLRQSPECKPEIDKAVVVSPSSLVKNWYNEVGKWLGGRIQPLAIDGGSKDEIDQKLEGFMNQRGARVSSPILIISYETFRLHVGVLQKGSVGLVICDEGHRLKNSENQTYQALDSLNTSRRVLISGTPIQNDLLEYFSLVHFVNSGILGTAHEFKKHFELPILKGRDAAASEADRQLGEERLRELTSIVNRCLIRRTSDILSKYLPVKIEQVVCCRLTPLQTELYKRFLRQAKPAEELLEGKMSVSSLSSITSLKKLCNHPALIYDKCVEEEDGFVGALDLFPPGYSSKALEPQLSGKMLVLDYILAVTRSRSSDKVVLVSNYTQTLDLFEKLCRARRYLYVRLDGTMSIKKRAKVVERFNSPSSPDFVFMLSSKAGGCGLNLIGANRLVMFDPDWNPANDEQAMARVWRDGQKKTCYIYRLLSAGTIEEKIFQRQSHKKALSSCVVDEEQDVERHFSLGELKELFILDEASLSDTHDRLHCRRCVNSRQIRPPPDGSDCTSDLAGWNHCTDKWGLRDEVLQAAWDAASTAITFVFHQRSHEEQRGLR
# Apaf1 inhib: inhibitors of human Apaf-1 apoptosome; AID 489030; reconstituted apoptosome caspase-3 activity, DEVD-Rh110 fluorescence; O14727; inhibition, % at 20 µM; actives 0.71% (n = 330,000); active = inhibition of at least 40% at 20 µM
#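 Material: reconstituted apoptosome with Apaf-1, cytochrome c, caspase-9, procaspase-3, dATP. Technique: Rh110 fluorescence intensity. Buffer or medium: pH 7.5 Hepes buffer with CHAPS, BSA, DTT. Times: 30 min plus 50 min, RT.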
# RAD52 inh: inhibitors of human RAD52 DNA annealing | actives 0.46% (n = 360,000) | recombinant RAD52 DNA annealing, FRET fluorescence | AID 651710 | inhibition, % at 18.7 µM;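 active = every replicate showing at least 50% inhibition; inconclusive = mean inhibition at least 50% but not in every replicate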
# Casp3 UBC13 ctr: counter-screen for UBC13 inhibitors: human caspase-3 inhibition; shares compounds with UBC13 inh; inhibition, % at 20 µM; Recombinant caspase-3, Caspase-Glo 3/7 luminescence, 60 min; AID 488856; actives 4% (n = 1,400);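 active = mean inhibition across replicates above about 26%, limit read from the data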
# UBC13 conf: human UBC13 polyubiquitin inhibition, confirmed; shares compounds with UBC13 inh; UBC13 polyubiquitination, TR-FRET, biochemical; inhibition, % at 10 µM; actives 68% (n = 1,400); AID 488859; in the data active = inhibition above about 45%; inconclusive = no clear call, values can overlap the other calls
# Hits are given with their value; - = inactive; ? = inconclusive; . = no result shown. Rows were chosen to be rich in hits. Some 1.6% of all compounds tested hit in one or more screens of this group.
SMILES,UBC13 inh,Neddylation inh,FID counter,RAD54 branch,Apaf1 inhib,RAD52 inh,Casp3 UBC13 ctr,UBC13 conf
COc1ccc2c3c(n(C)c2c1)[C@@H](CO)N(C(=O)C1CCOCC1)CC31CCN(C(=O)C2CCOCC2)CC1,.,.,.,.,.,-,.,.
Cc1cc(NC(=O)Cn2c(=O)n(CCCCC(=O)NC3CCN(Cc4ccccc4)CC3)c(=O)c3ccccc32)n[nH]1,52,.,-,.,-,-,-,48
Oc1ccc(C[C@H]2CNCCN2CCCCC2CCCCC2)cc1,58,-,.,-,41,.,-,-
C[C@@H]1CCCCO[C@@H](CN(C)C(=O)C2CCCCC2)[C@H](C)CN([C@@H](C)CO)C(=O)c2cc(NC(=O)Nc3ccc(F)cc3)ccc2O1,.,.,.,-,.,-,.,.
C#CCOCCOCCOCCNc1nc(N2CCN(C(=O)C([C@@H](C)O)n3cc([C@@H](N)CCCCN)nn3)CC2)nc(N2CCN(C(=O)C([C@@H](C)O)n3cc([C@@H](N)CCCCN)nn3)CC2)n1 (stereo not given in full),80.3,-,.,-,-,-,-,60.7
C[C@H]1CN([C@@H](C)CO)C(=O)c2cccc(NS(=O)(=O)c3ccc(Cl)cc3)c2O[C@H]1CN(C)C(=O)Nc1ccc(C(F)(F)F)cc1,.,.,.,-,.,-,.,.
CCc1ccc(C(=O)Nn2c(C)nc3ccccc3c2=O)cc1,60,-,-,-,-,-,-,64
Cc1cccc(C)c1NC(=O)Cn1c(=O)n(CCCC(=O)NC2CCN(Cc3ccccc3)CC2)c(=O)c2ccccc21,85,-,-,-,-,-,-,105
C/C=C1\COC(C(=O)NCCN2CCCC2)(C(F)(F)F)C=C1C=C1CCCCC1 (stereo not given),55,-,.,-,-,-,-,52
O=C(NNC(=S)NC(=O)c1ccccc1[N+](=O)[O-])c1ccccc1Cl,48,-,-,.,-,-,-,-
CC(C)(C)c1cc(NCCCn2ccnc2)n2ncc(-c3ccccc3)c2n1,61,.,-,-,-,-,-,55
COc1ccc(-c2csc(NC(C)c3nc4cc(C(=O)NCCCO)ccc4n3Cc3ccc(C)cc3)n2)cc1 (stereo not given),53.2,-,.,-,-,-,-,-
COc1ccc(C2c3c(-c4ccccc4O)n[nH]c3C(=O)N2CCc2ccc(OC)c(OC)c2)cc1 (stereo not given),-,-,-,-,-,.,.,.
Cn1cnc(S(=O)(=O)N[C@H]2C=C[C@H](CC(=O)Nc3ccc(-c4ccccc4)cc3)O[C@H]2CO)c1,.,.,.,-,.,-,.,.
COC(=O)C1=C(C)N(Cc2ccccc2)C(=NCc2cccc(C(F)(F)F)c2)N[C@H]1c1cccc(F)c1,97,-,-,-,-,-,-,84
COc1ccccc1CNc1nc(NCc2ccc(C(C)C)cc2)c2sccc2n1,.,-,.,-,.,-,.,.
CNC(=O)C[C@H]1CC[C@@H]2[C@H](COc3ccc(NC(=O)Nc4ccccc4)cc3C(=O)N2C)O1,.,.,.,-,.,-,.,.
Cc1ccc(-c2oc3ncnc(N)c3c2-c2ccc(C)cc2)cc1,88,-,-,-,-,.,-,82
CCOC(=O)c1cc2c(=O)n3ccccc3nc2n(C(C)C)c1=NC(=O)c1c(-c2ccccc2Cl)noc1C,-,.,-,.,-,-,.,.
COCCCNC(=S)NNC(=O)c1ccccn1,89,-,-,.,-,-,-,101
CN(CCNC(=O)CCCOc1cc(=O)n(C)c2ccccc12)Cc1ccccc1,51,-,-,.,-,-,-,68
O=C1/C(=C\c2ccco2)SC(=S)N1C1CCCCC1,-,.,-,.,-,.,.,.
CCCCN(CC)CCCNC(=O)c1cc2c(=O)[nH]c3ccccc3c2s1,-,.,-,-,-,-,.,.
C[C@H](CO)N1C[C@H](C)[C@H](CN(C)C(=O)Nc2ccc3c(c2)OCO3)OCCCC[C@H](C)Oc2ccc(NC(=O)Nc3ccc(F)cc3)cc2C1=O,.,.,.,-,.,-,.,.
C#CCOCCOCCOCCNc1nc(N2CCN(C(=O)[C@H](CCCN=C(N)N)n3cc(C(N)[C@@H](C)CC)nn3)CC2)nc(N2CCN(C(=O)[C@H](CC(N)=O)n3cc([C@@H](N)CC(N)=O)nn3)CC2)n1 (stereo not given in full),64,-,.,-,-,-,-,51
SMILES,UBC13 inh,Neddylation inh,FID counter,RAD54 branch,Apaf1 inhib,RAD52 inh,Casp3 UBC13 ctr,UBC13 conf
C[C@@H]1CCCCO[C@@H](CN(C)S(=O)(=O)c2cn(C)cn2)[C@H](C)CN([C@@H](C)CO)C(=O)c2cc(NC(=O)C3CCCCC3)ccc2O1,.,.,.,-,.,-,.,.
Cc1cccc2c1c(N=NC(N)=S)c(O)n2C1OC(CO)C(O)C(O)C1O (stereo not given),67,-,-,-,-,-,-,97
COc1ccc(-n2nc(C(=O)NCc3cc(OC)ccc3OC)c3c4ccccc4n(C)c3c2=O)cc1,47,-,-,.,-,-,-,?
C[C@@H]1CCCCO[C@@H](CN(C)S(=O)(=O)c2ccccc2)[C@H](C)CN([C@@H](C)CO)C(=O)c2cc(NS(=O)(=O)c3cccs3)ccc2O1,.,.,.,-,.,-,.,.
CO[C@H]1CN(C)C(=O)c2cc(NC(=O)Nc3cccc(F)c3)ccc2OC[C@@H](C)NC[C@@H]1C,.,.,.,-,.,-,.,.
O=C(CN1CCCC1)N1c2ccccc2Sc2ccc(Cl)cc21,-,-,-,-,-,-,.,.
C[C@@H]1CN([C@@H](C)CO)C(=O)c2cccc(NC(=O)Nc3ccc(F)cc3)c2O[C@@H]1CN(C)Cc1ccc(C(=O)Nc2ccccc2N)cc1,.,.,.,.,.,-,.,.
Cn1c2ccccc2c(=O)c2ccc(NCCc3cccs3)cc21,45,-,.,-,-,-,88,?
CCC(=O)N1CC2(C1)[C@H](c1ccccc1)[C@@H](CO)N2C(=O)NC(C)C,.,.,.,.,.,-,.,.
Cc1cccc(NC(=S)N=Nc2c(O)[nH]c3ccccc23)c1,60,-,-,.,-,.,-,76
CCOC(=O)CN(c1ccccn1)S(=O)(=O)c1ccccc1,-,.,-,-,-,.,.,.
Cc1cc(Sc2nnc(/N=C/N(C)C)s2)c2ccccc2n1,55.0,-,-,-,-,-,-,65.3
CC(C)NC(=S)N=Nc1c(O)[nH]c2ccc(C(C)C)cc12,65,-,-,-,-,-,-,74
CN(C)CC(=O)Nc1ccc2c(c1)[C@H]1C[C@@H](CC(=O)NCCN3CCCCC3)O[C@@H](CO)[C@H]1O2,.,.,.,-,.,-,.,.
COc1ccccc1NS(=O)(=O)c1cc(N)ccc1N1CCCC1,-,-,.,-,-,-,.,.
COc1cccc2c1NC(C(=O)O)C1CC=CC21 (stereo not given),45,-,-,.,-,.,-,47
COCC#Cc1ccc([C@@H]2[C@H](CO)N3C(=O)CN(C(=O)Nc4ccc(F)cc4)C[C@@H]23)cc1,.,.,.,.,.,-,.,.
